Assay results: ChEMBL document CHEMBL5380865, “Linearization of the Brevicidine and Laterocidine Lipopeptides Yields Analogues That Retain Full Antibacterial Activity” (J Med Chem, 2023)
Values after ≈ are worked out from the molar mass of the structure shown. Where a SMILES comes first, the peptide text is derived from it. Bridges are numbered along the chain shown (N, C = ends). [ ]: non-standard residue; d: D form. The star is where a group is joined. ξ: configuration not given here. Octanoyl(7-Me) = CC(C)CCCCCC(=O)*; Hexanoyl(4ξ-Me) = CCC(C)CCC(=O)*; dOrn = NCCC[C@@H](N)C(=O)O; Orn = NCCC[C@H](N)C(=O)O; Dap = NC[C@H](N)C(=O)O; Alloc = C=CCOC(=O)*; OAll = C=CCO*

Key:
[1] = Hemolytic activity in sheep red blood cell assessed as hemolysis at 1 to 128 ug/ml incubated for 1 hrs relative to control; type: toxicity, cell-based, Ovis aries, Erythrocyte; settings: sheep red blood cells (erythrocytes), at 1 to 128 µg/mL, dose 1-128 µg/ml, read-out: Activity
Procedure, shortened: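 Defibrinated sheep erythrocytes washed five times in PBS with 0.002% Tween20 and normalized so the Triton control reads 2.5–3.0 at 415 nm. Mixed 1:1 with compound serial dilutions (128–1 μg/mL) and incubated 1 h at 37 °C, 500 rpm. Supernatant A415 is background-corrected with buffer and expressed as percent of 0.1% Triton X-100 (final). Run in triplicate.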

Escherichia coli = assay: Antibacterial activity Escherichia coli ATCC 25922 assessed as inhibition of visible bacterial growth incubated for 18 hrs by microbroth dilution assay; type: functional
Procedure, shortened: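 CLSI broth microdilution. Strains streaked from glycerol stocks onto blood agar (16 h, 37 °C); single colonies grown in TSB at 37 °C, 220 rpm, to OD600 about 0.5. Diluted in MHB to 2 × 10^5 CFU/mL and mixed 1:1 with compounds serially diluted in MHB from DMSO stocks (colistin from water stocks), polypropylene plates. Sealed, 18 h at 37 °C, 600 rpm. MIC taken as lowest concentration preventing visible growth, three technical replicates.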

| Compound | hemolysis at 1 h [1] [%] | MIC (Escherichia coli) [µg/mL] |
| --- | --- | --- |
| CCC(C)CCC(=O)N[C@H](CC(N)=O)C(=O)N[C@H](Cc1ccc(O)cc1)C(=O)N[C@H](Cc1c[nH]c2ccccc12)C(=O)N[C@H](CCCN)C(=O)N[C@@H](CCCN)C(=O)NCC(=O)N[C@H](CCCN)C(=O)N[C@@H](Cc1c[nH]c2ccccc12)C(N)=O (stereo not given in full) ({Hexanoyl(4ξ-Me)}-[dN][dY][dW][dOrn][Orn]G[dOrn]W-NH2) | < 0.1 | – |
| CCC(C)CCC(=O)N[C@H](CC(N)=O)C(=O)N[C@H](Cc1ccc(O)cc1)C(=O)N[C@H](Cc1c[nH]c2ccccc12)C(=O)N[C@H](CCCN)C(=O)N[C@@H](CCCN)C(=O)NCC(=O)N[C@H](CCCN)C(=O)N[C@@H](Cc1c[nH]c2ccccc12)C(=O)N[C@H](C(N)=O)[C@@H](C)O (stereo not given in full) ({Hexanoyl(4ξ-Me)}-[dN][dY][dW][dOrn][Orn]G[dOrn]WT-NH2) | < 0.1 | – |
| CCC(C)CCC(=O)N[C@H](CC(N)=O)C(=O)N[C@H](Cc1ccc(O)cc1)C(=O)N[C@H](Cc1c[nH]c2ccccc12)C(=O)N[C@H](CCCN)C(=O)N[C@@H](CCCN)C(=O)NCC(=O)N[C@H](CCCN)C(=O)N[C@@H](Cc1c[nH]c2ccccc12)C(=O)N[C@H](C(=O)N[C@H](C(N)=O)[C@@H](C)CC)[C@@H](C)O (stereo not given in full) ({Hexanoyl(4ξ-Me)}-[dN][dY][dW][dOrn][Orn]G[dOrn]WTI-NH2) | < 0.1 | – |
| CCC(C)CCC(=O)N[C@H](CC(N)=O)C(=O)N[C@H](Cc1ccc(O)cc1)C(=O)N[C@H](Cc1c[nH]c2ccccc12)C(=O)N[C@H](CCCN)C(=O)N[C@@H](CCCN)C(=O)NCC(=O)N[C@H](CCCN)C(=O)N[C@@H](Cc1c[nH]c2ccccc12)C(=O)N[C@H](C(=O)N[C@H](C(=O)NCC(=O)N[C@@H](CO)C(N)=O)[C@@H](C)CC)[C@@H](C)O (stereo not given in full) ({Hexanoyl(4ξ-Me)}-[dN][dY][dW][dOrn][Orn]G[dOrn]WTIGS-NH2) | < 0.1 | – |
| CCC(C)CCC(=O)N[C@H](CC(N)=O)C(=O)N[C@H](Cc1ccc(O)cc1)C(=O)N[C@H](Cc1c[nH]c2ccccc12)C(=O)N[C@H](CCCN)C(=O)N[C@@H](CCCN)C(=O)NCC(=O)N[C@H](CCCN)C(=O)N[C@@H](Cc1c[nH]c2ccccc12)C(=O)N[C@H](C(=O)N[C@H](C(=O)NCC(=O)N[C@@H](CO)C(=O)O)[C@@H](C)CC)[C@@H](C)O (stereo not given in full) ({Hexanoyl(4ξ-Me)}-[dN][dY][dW][dOrn][Orn]G[dOrn]WTIGS-OH) | < 0.1 | – |
| CCC(C)CCC(=O)N[C@H](CC(N)=O)C(=O)N[C@H](Cc1ccc(O)cc1)C(=O)N[C@H](Cc1c[nH]c2ccccc12)C(=O)N[C@H](CCCN)C(=O)N[C@@H](CCCN)C(=O)NCC(=O)N[C@H](CCCN)C(=O)N[C@@H](Cc1c[nH]c2ccccc12)C(=O)N[C@@H]1C(=O)N[C@@H]([C@@H](C)CC)C(=O)NCC(=O)N[C@@H](CO)C(=O)O[C@@H]1C (stereo not given in full) ({Hexanoyl(4ξ-Me)}-[dN][dY][dW][dOrn][Orn]G[dOrn]WTIGS; ester 9-C) | < 0.1 | – |
| C=CCOC(=O)NC[C@H](NC(=O)[C@H](Cc1c[nH]c2ccccc12)NC(=O)[C@@H](CCCN)NC(=O)CNC(=O)[C@H](CCCN)NC(=O)[C@@H](CCCN)NC(=O)[C@@H](Cc1c[nH]c2ccccc12)NC(=O)[C@@H](Cc1ccc(O)cc1)NC(=O)[C@@H](CC(N)=O)NC(=O)CCC(C)CC)C(=O)N[C@H](C(=O)NCC(N)=O)[C@@H](C)CC (stereo not given in full) ({Hexanoyl(4ξ-Me)}-[dN][dY][dW][dOrn][Orn]G[dOrn]W[Dap](Alloc)IG-NH2) | < 0.1 | – |
| CC[C@H](C)[C@H](NC(=O)[C@@H](NC(=O)[C@H](Cc1c[nH]c2ccccc12)NC(=O)[C@@H](CCCN)NC(=O)[C@H](C)NC(=O)[C@H](CCCN)NC(=O)[C@@H](CCCN)NC(=O)[C@@H](Cc1c[nH]c2ccccc12)NC(=O)[C@@H](Cc1ccc(O)cc1)NC(=O)[C@@H](CO)NC(=O)CCCCCC(C)C)[C@@H](C)O)C(=O)N[C@@H](CC(N)=O)C(=O)NCC(=O)NCC(N)=O ({Octanoyl(7-Me)}-[dS][dY][dW][dOrn][Orn]A[dOrn]WTINGG-NH2) | – | 4 (≈ 2.45 µM) |
| CC(C)CCCCCC(=O)N[C@H](CO)C(=O)N[C@H](Cc1ccc(O)cc1)C(=O)N[C@H](Cc1c[nH]c2ccccc12)C(=O)N[C@H](CCCN)C(=O)N[C@@H](CCCN)C(=O)NCC(=O)N[C@H](CCCN)C(=O)N[C@@H](Cc1c[nH]c2ccccc12)C(N)=O ({Octanoyl(7-Me)}-[dS][dY][dW][dOrn][Orn]G[dOrn]W-NH2) | < 0.1 | – |
| C=CCOC(=O)CC[C@H](NC(=O)[C@H](Cc1c[nH]c2ccccc12)NC(=O)[C@@H](CCCN)NC(=O)CNC(=O)[C@H](CCCN)NC(=O)[C@@H](CCCN)NC(=O)[C@@H](Cc1c[nH]c2ccccc12)NC(=O)[C@@H](Cc1ccc(O)cc1)NC(=O)[C@@H](CO)NC(=O)CCCCCC(C)C)C(=O)N[C@H](C(=O)N[C@@H](CC(N)=O)C(=O)NCC(=O)NCC(N)=O)[C@@H](C)CC ({Octanoyl(7-Me)}-[dS][dY][dW][dOrn][Orn]G[dOrn]WE(OAll)INGG-NH2) | < 0.1 | – |
| CC[C@H](C)[C@H](NC(=O)[C@H](Cc1ccccc1)NC(=O)[C@H](Cc1c[nH]c2ccccc12)NC(=O)[C@@H](CCCN)NC(=O)CNC(=O)[C@H](CCCN)NC(=O)[C@@H](CCCN)NC(=O)[C@@H](Cc1c[nH]c2ccccc12)NC(=O)[C@@H](Cc1ccc(O)cc1)NC(=O)[C@@H](CO)NC(=O)CCCCCC(C)C)C(=O)N[C@@H](CC(N)=O)C(=O)NCC(=O)NCC(N)=O ({Octanoyl(7-Me)}-[dS][dY][dW][dOrn][Orn]G[dOrn]WFINGG-NH2) | 0.6 | – |
| CC[C@H](C)[C@H](NC(=O)[C@H](CC(C)C)NC(=O)[C@H](Cc1c[nH]c2ccccc12)NC(=O)[C@@H](CCCN)NC(=O)CNC(=O)[C@H](CCCN)NC(=O)[C@@H](CCCN)NC(=O)[C@@H](Cc1c[nH]c2ccccc12)NC(=O)[C@@H](Cc1ccc(O)cc1)NC(=O)[C@@H](CO)NC(=O)CCCCCC(C)C)C(=O)N[C@@H](CC(N)=O)C(=O)NCC(=O)NCC(N)=O ({Octanoyl(7-Me)}-[dS][dY][dW][dOrn][Orn]G[dOrn]WLINGG-NH2) | < 0.1 | – |
| CC[C@H](C)[C@H](NC(=O)[C@H](CC(N)=O)NC(=O)[C@H](Cc1c[nH]c2ccccc12)NC(=O)[C@@H](CCCN)NC(=O)CNC(=O)[C@H](CCCN)NC(=O)[C@@H](CCCN)NC(=O)[C@@H](Cc1c[nH]c2ccccc12)NC(=O)[C@@H](Cc1ccc(O)cc1)NC(=O)[C@@H](CO)NC(=O)CCCCCC(C)C)C(=O)N[C@@H](CC(N)=O)C(=O)NCC(=O)NCC(N)=O ({Octanoyl(7-Me)}-[dS][dY][dW][dOrn][Orn]G[dOrn]WNINGG-NH2) | < 0.1 | – |
| CC[C@H](C)[C@H](NC(=O)[C@H](CO)NC(=O)[C@H](Cc1c[nH]c2ccccc12)NC(=O)[C@@H](CCCN)NC(=O)CNC(=O)[C@H](CCCN)NC(=O)[C@@H](CCCN)NC(=O)[C@@H](Cc1c[nH]c2ccccc12)NC(=O)[C@@H](Cc1ccc(O)cc1)NC(=O)[C@@H](CO)NC(=O)CCCCCC(C)C)C(=O)N[C@@H](CC(N)=O)C(=O)NCC(=O)NCC(N)=O ({Octanoyl(7-Me)}-[dS][dY][dW][dOrn][Orn]G[dOrn]WSINGG-NH2) | < 0.1 | – |
| CC(C)CCCCCC(=O)N[C@H](CO)C(=O)N[C@H](Cc1ccc(O)cc1)C(=O)N[C@H](Cc1c[nH]c2ccccc12)C(=O)N[C@H](CCCN)C(=O)N[C@@H](CCCN)C(=O)NCC(=O)N[C@H](CCCN)C(=O)N[C@@H](Cc1c[nH]c2ccccc12)C(=O)N[C@H](C(N)=O)[C@@H](C)O ({Octanoyl(7-Me)}-[dS][dY][dW][dOrn][Orn]G[dOrn]WT-NH2) | < 0.1 | > 32 |
| CC[C@H](C)[C@H](NC(=O)[C@@H](NC(=O)[C@H](Cc1c[nH]c2ccccc12)NC(=O)[C@@H](CCCN)NC(=O)CNC(=O)[C@H](CCCN)NC(=O)[C@@H](CCCN)NC(=O)[C@@H](Cc1c[nH]c2ccccc12)NC(=O)[C@@H](Cc1ccc(O)cc1)NC(=O)[C@@H](CO)NC(=O)CCCCCC(C)C)[C@@H](C)O)C(=O)N[C@@H](CC(N)=O)C(=O)NCC(N)=O ({Octanoyl(7-Me)}-[dS][dY][dW][dOrn][Orn]G[dOrn]WTING-NH2) | < 0.1 | – |
| CC[C@H](C)[C@H](NC(=O)[C@@H](NC(=O)[C@H](Cc1c[nH]c2ccccc12)NC(=O)[C@@H](CCCN)NC(=O)CNC(=O)[C@H](CCCN)NC(=O)[C@@H](CCCN)NC(=O)[C@@H](Cc1c[nH]c2ccccc12)NC(=O)[C@@H](Cc1ccc(O)cc1)NC(=O)[C@@H](CO)NC(=O)CCCCCC(C)C)[C@@H](C)O)C(=O)N[C@@H](CC(N)=O)C(=O)NCC(=O)NCC(N)=O ({Octanoyl(7-Me)}-[dS][dY][dW][dOrn][Orn]G[dOrn]WTINGG-NH2) | < 0.1 | – |
| CC[C@H](C)[C@H](NC(=O)[C@@H](NC(=O)[C@H](Cc1c[nH]c2ccccc12)NC(=O)[C@@H](CCCN)NC(=O)CNC(=O)[C@H](CCCN)NC(=O)[C@@H](CCCN)NC(=O)[C@@H](Cc1c[nH]c2ccccc12)NC(=O)[C@@H](Cc1ccc(O)cc1)NC(=O)[C@@H](CO)NC(=O)CCCCCC(C)C)[C@@H](C)O)C(=O)N[C@@H](CC(N)=O)C(=O)NCC(=O)NCC(=O)O ({Octanoyl(7-Me)}-[dS][dY][dW][dOrn][Orn]G[dOrn]WTINGG-OH) | < 0.1 | – |
| C=CCOC(=O)NC[C@H](NC(=O)[C@H](Cc1c[nH]c2ccccc12)NC(=O)[C@@H](CCCN)NC(=O)CNC(=O)[C@H](CCCN)NC(=O)[C@@H](CCCN)NC(=O)[C@@H](Cc1c[nH]c2ccccc12)NC(=O)[C@@H](Cc1ccc(O)cc1)NC(=O)[C@@H](CO)NC(=O)CCCCCC(C)C)C(=O)N[C@H](C(=O)N[C@@H](CC(N)=O)C(=O)NCC(=O)NCC(N)=O)[C@@H](C)CC ({Octanoyl(7-Me)}-[dS][dY][dW][dOrn][Orn]G[dOrn]W[Dap](Alloc)INGG-NH2) | < 0.1 | – |
